The source of these data is ChEMBL document CHEMBL1122519, “Bispyridinamines: a new class of topical antimicrobial agents as inhibitors of dental plaque” (1984).

The structures appear in SMILES notation. Some results are limits rather than exact numbers.

Assay [1] deals with Escherichia coli. Briefly: Minimum inhibitory concentration against Escherichia coli (Vogel). The format is functional. The method, boiled down: (§1)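 Serial twofold tube dilution in tryptose phosphate broth. Each compound was prepared as a 1000 μg/mL aqueous stock and diluted in double-strength broth, then 2×10^5 cells were added. Tubes were incubated aerobically at 37 °C for 24 h. The MIC was taken as the lowest concentration with no visible growth.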

Assay [2] has as its system Escherichia coli. Briefly: Antimicrobial minimum inhibitory concentration against Escherichia coli AB1932-1. It is filed as functional. The method, boiled down: as §1
Assay [3] deals with Escherichia coli. Briefly: Antimicrobial minimum inhibitory concentration against Escherichia coli 100/B22. It is filed as functional. The method, boiled down:
as §1

Another assay concerns Pseudomonas aeruginosa. Briefly: Minimum antimicrobial inhibitory concentration against Pseudomonas aeruginosa MGH-2. It is filed as functional. The gist of the method:
as §1

A further assay deals with Staphylococcus aureus. Put plainly: Minimum antimicrobial inhibitory concentration against Staphylococcus aureus. It is filed as functional. The method, boiled down: as §1
The test system of a further assay is Actinomyces viscosus. Briefly: Compound is evaluated for minimal bactericidal concentration against plaque formation for Actinomyces viscosus. It is filed as functional, organism-based. The gist of the method: (§2)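 Preformed in vitro plaques of S. mutans NCTC 10449 or A. viscosus M-100 were grown on ceramic hydroxylapatite under anaerobic conditions at 37 °C in sucrose-supplemented medium. Plaques were immersed for 30 min at 37 °C in compound at 0.3–20 mM, rinsed, and moved to broth containing bromocresol purple. Kill was judged by no acid production, no turbidity increase and no growth on plating at 48 h. Plaques were run in quadruplicate.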

A further assay deals with Proteus mirabilis. Put plainly: Minimum antimicrobial inhibitory concentration against Proteus mirabilis MGH-1. It is filed as functional. The gist of the method: as §1
The next assay relates to Klebsiella pneumoniae. Briefly: Minimum inhibitory concentration against Klebsiella pneumonia 39645. It is filed as functional. The method, boiled down:
as §1

Assay [4] deals with Streptococcus mutans. Put plainly: Minimum plaque inhibitory concentration using a standard test organism, Streptococcus mutans OMZ-61. The format is functional, organism-based. The gist of the method: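 Ceramic hydroxylapatite plates were soaked twice for 1 min each in compound at […] (aqueous), air-dried and rinsed, then hung in sucrose beef-extract medium (pH 7.0) inoculated with late-log S. mutans OMZ-61. Incubation was anaerobic at 37 °C for 24 h, and treatment plus reinoculation were repeated for a second 24 h. Plaque was stained with 1% FD&C Red No. 3 and scored visually. The value is the lowest concentration giving no plaque while medium growth matched control.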

Assay [5] can be described thus: Compound is evaluated for stain index. It is filed as functional. The method, boiled down: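 Ratio of the minimum concentration staining a plaque-free ceramic hydroxylapatite plate to the minimum plaque-inhibiting concentration, both run under the same conditions. Plates got two 1-min soaks (0.1–0.001%), each followed by air-drying, then a water rinse. They were then held 24 h anaerobically at 37 °C in sucrose beef-extract medium, with or without S. mutans OMZ-61, repeated once. Staining was 1-min 1% FD&C Red No. 3, scored visually.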

Assay [6] deals with Streptococcus mutans. Put plainly: Compound is evaluated for minimal bactericidal concentration against plaque formation for Streptococcus mutans. The format is functional, organism-based. The gist of the method: as §2

In general, MIC refers to the least concentration at which growth counts as inhibited. Low values mean greater potency, high ones weaker potency. `Br.Br.CCCCCCCCCN=c1ccn(CCCCCCCCn2ccc(=NCCCCCCCCC)cc2)cc1`: the MIC was found to be 3.9 µg/mL in the assay on Escherichia coli [1]; 2 µg/mL with Escherichia coli [2]; 2 µg/mL in the assay on Escherichia coli [3]; 7.8 µg/mL in the assay with Pseudomonas aeruginosa; 1 µg/mL against Staphylococcus aureus; 3.9 µg/mL in the assay with Proteus mirabilis. The minimum inhibitory concentration (MIC) in the assay with Klebsiella pneumoniae was 2 µg/mL. For the same compound, the results for the Concentration in the assay with Actinomyces viscosus, in the assay on Streptococcus mutans [4] and with Streptococcus mutans [6] were 2.5 mM, 0.004% and 2.5 mM, respectively. This compound also came in with a Stain index in assay [5] of 1.

As for `Br.Br.CCCCCCCCN=c1ccn(CCCCCCCCCCCCCCn2ccc(=NCCCCCCCC)cc2)cc1`, the MIC in the assay with Escherichia coli [1] was 7.8 µg/mL; against Escherichia coli [2] it was 3.9 µg/mL; in the assay with Escherichia coli [3] it was 3.9 µg/mL; with Pseudomonas aeruginosa, 3.9 µg/mL; in the assay on Staphylococcus aureus, 1 µg/mL; with Proteus mirabilis, 3.9 µg/mL. Further, the MIC with Klebsiella pneumoniae came to 7.8 µg/mL. Further, the Concentration in the assay on Actinomyces viscosus was 2.6 mM; in the assay on Streptococcus mutans [4], 0.005%; in the assay with Streptococcus mutans [6], 1.3 mM. The compound also returned a Stain index in [5] of 2.

For `CCCCCCN=c1ccn(CCCCCCCCCCCCCCn2ccc(=NCCCCCC)cc2)cc1.Cl.Cl`, the MIC in the assay with Escherichia coli [1] turned out to be 1 µg/mL; against Escherichia coli [2], 0.5 µg/mL; in the assay on Escherichia coli [3], 0.5 µg/mL; in the assay with Pseudomonas aeruginosa, 3.9 µg/mL; with Staphylococcus aureus, 0.5 µg/mL; against Proteus mirabilis, 3.9 µg/mL. For the same compound, the lowest concentration to inhibit growth against Klebsiella pneumoniae (MIC) was 1 µg/mL. The Concentration came out at 2.8 mM in the assay on Actinomyces viscosus, 0.004% in the assay with Streptococcus mutans [4] and 1.4 mM in the assay on Streptococcus mutans [6]. The Stain index in [5] was 1.

As to `Br.Br.CCCCCCCCCN=c1ccn(CCCCCCCCCCCCn2ccc(=NCCCCCCCCC)cc2)cc1`, the MIC in the assay on Escherichia coli [1] was determined as 3.9 µg/mL; with Escherichia coli [2], 7.8 µg/mL; in the assay on Escherichia coli [3], 3.9 µg/mL; in the assay on Pseudomonas aeruginosa it was 3.9 µg/mL; against Staphylococcus aureus, 2 µg/mL; against Proteus mirabilis it was 3.9 µg/mL. In the assay with Klebsiella pneumoniae, it took 3.9 µg/mL to inhibit growth (MIC). The results for the Concentration with Actinomyces viscosus, with Streptococcus mutans [4] and in the assay on Streptococcus mutans [6] were 2.6 mM, 0.01% and 1.3 mM, respectively. In addition, the Stain index in assay [5] came to 1.

`CCCCCCCCCN=c1ccn(CCCCCCn2ccc(=NCCCCCCCCC)cc2)cc1.Cl.Cl`: the MIC stood at 2 µg/mL with Escherichia coli [1]; 2 µg/mL in the assay with Escherichia coli [2]; 2 µg/mL against Escherichia coli [3]; 15.6 µg/mL against Pseudomonas aeruginosa; 1 µg/mL in the assay with Staphylococcus aureus; 7.8 µg/mL against Proteus mirabilis. Besides, in the assay on Klebsiella pneumoniae, the MIC worked out at 3.9 µg/mL. Also, the figures for the Concentration in the assay on Actinomyces viscosus, in the assay with Streptococcus mutans [4] and with Streptococcus mutans [6] were 7.3 mM, 0.01% and 7.3 mM, respectively. Moreover, the Stain index in assay [5] worked out at 1.

Consider `Br.Br.CCCCCCCCN=c1ccn(CCCCCCCCCCCCn2ccc(=NCCCCCCCC)cc2)cc1`, for which the MIC in the assay with Escherichia coli [1] is 2 µg/mL; against Escherichia coli [2], 2 µg/mL; against Escherichia coli [3], 2 µg/mL; against Pseudomonas aeruginosa it was 2 µg/mL; in the assay on Staphylococcus aureus, 0.5 µg/mL; in the assay on Proteus mirabilis, 2 µg/mL. Besides, 1 µg/mL was the least that counted as inhibitory against Klebsiella pneumoniae (MIC). Besides, the Concentration came out at 1.35 mM with Actinomyces viscosus, 0.005% with Streptococcus mutans [4] and 2.7 mM in the assay on Streptococcus mutans [6]. Moreover, in [5], the Stain index came to 10.

As to `Br.Br.CCCCCCCCCN=c1ccn(CCCCCCCCCn2ccc(=NCCCCCCCCC)cc2)cc1`, the MIC came out at 2 µg/mL with Escherichia coli [1]; 3.9 µg/mL against Escherichia coli [2]; 2 µg/mL in the assay with Escherichia coli [3]; 3.9 µg/mL in the assay with Pseudomonas aeruginosa; 2 µg/mL in the assay on Staphylococcus aureus; 3.9 µg/mL in the assay with Proteus mirabilis. This compound had an MIC against Klebsiella pneumoniae of 3.9 µg/mL. Further, the Concentration in the assay on Actinomyces viscosus is 1.37 mM; in the assay on Streptococcus mutans [4], 0.004%; in the assay with Streptococcus mutans [6], 1.37 mM. For the same compound, in [5], the Stain index came out at 1.

For `CCCCCCCCN=c1ccn(CCCCCCCCn2ccc(=NCCCCCCCC)cc2)cc1.Cl.Cl`, the MIC against Escherichia coli [1] worked out at 1 µg/mL; against Escherichia coli [2], 1 µg/mL; against Escherichia coli [3], 0.5 µg/mL; in the assay with Pseudomonas aeruginosa, 7.8 µg/mL; against Staphylococcus aureus, 0.2 µg/mL; against Proteus mirabilis it was 3.9 µg/mL. This compound showed an MIC against Klebsiella pneumoniae of 1 µg/mL. Further, the Concentration in the assay with Actinomyces viscosus amounted to 0.88 mM; in the assay with Streptococcus mutans [4], 0.005%; with Streptococcus mutans [6] it was 8.8 mM. In addition, the Stain index in assay [5] worked out at 10.

As to `Br.Br.CCCCCCCCCN=c1ccn(CCCCCCCCCCn2ccc(=NCCCCCCCCC)cc2)cc1`, the MIC in the assay on Escherichia coli [1] turned out to be 2 µg/mL; in the assay with Escherichia coli [2] it was 3.9 µg/mL; with Escherichia coli [3] it was 3.9 µg/mL; in the assay with Pseudomonas aeruginosa, 3.9 µg/mL; against Staphylococcus aureus, 2 µg/mL; against Proteus mirabilis, 3.9 µg/mL. For the same compound, the lowest concentration to inhibit growth with Klebsiella pneumoniae (MIC) was 3.9 µg/mL. Also, the Concentration in the assay on Actinomyces viscosus stood at 2.7 mM; in the assay with Streptococcus mutans [4], 0.004%; in the assay with Streptococcus mutans [6] it was 1.35 mM. The compound further returned a Stain index in assay [5] of 1.

Take `CCCCCCCN=c1ccn(CCCCCCCCCCn2ccc(=NCCCCCCC)cc2)cc1.Cl.Cl`: the MIC against Escherichia coli [1] was determined as 0.5 µg/mL; against Escherichia coli [2], 1 µg/mL; against Escherichia coli [3] it was 0.5 µg/mL; in the assay with Pseudomonas aeruginosa, 7.8 µg/mL; against Staphylococcus aureus it was 0.2 µg/mL; against Proteus mirabilis, 7.8 µg/mL. In the assay on Klebsiella pneumoniae, this compound yielded a minimal inhibitory concentration (MIC) of 1 µg/mL. The Concentration stood at 1.46 mM in the assay on Actinomyces viscosus, 0.004% in the assay on Streptococcus mutans [4] and 0.73 mM in the assay with Streptococcus mutans [6]. Also, the Stain index in [5] is 10.

Consider `CCCCCCCN=c1ccn(CCCCCCCCCCCCn2ccc(=NCCCCCCC)cc2)cc1.Cl.Cl`, for which the MIC with Escherichia coli [1] was 0.5 µg/mL; in the assay on Escherichia coli [2], 1 µg/mL; against Escherichia coli [3], 0.5 µg/mL; in the assay with Pseudomonas aeruginosa, 3.9 µg/mL; against Staphylococcus aureus it was 0.2 µg/mL; against Proteus mirabilis, 2 µg/mL. The MIC with Klebsiella pneumoniae was 2 µg/mL. The Concentration in the assay on Actinomyces viscosus amounted to 2.81 mM; in the assay with Streptococcus mutans [4] it was 0.003%; in the assay on Streptococcus mutans [6], 2.81 mM. In assay [5], this compound registered a Stain index of 10.

Regarding `Br.Br.CCCCCCCCCN=c1ccn(CCCCCCCn2ccc(=NCCCCCCCCC)cc2)cc1`, the minimal inhibitory concentration (MIC) against Escherichia coli [1] is 1 µg/mL; against Escherichia coli [2] it was 2 µg/mL; in the assay on Escherichia coli [3] it was 2 µg/mL; against Pseudomonas aeruginosa it was 15.6 µg/mL; in the assay on Staphylococcus aureus it was 0.5 µg/mL; against Proteus mirabilis, 3.9 µg/mL. The same compound registered an MIC in the assay with Klebsiella pneumoniae of 2 µg/mL. The Concentration in the assay on Actinomyces viscosus was 7.16 mM; in the assay with Streptococcus mutans [4], 0.004%; with Streptococcus mutans [6], 2.86 mM. The compound further came in with a Stain index in assay [5] of 1.

For the compound `Br.Br.c1cn(CCCCCCCCCCn2ccc(=NC3CCCCC3)cc2)ccc1=NC1CCCCC1`, the MIC against Escherichia coli [1] was 15.6 µg/mL; against Escherichia coli [2], 7.8 µg/mL; in the assay with Escherichia coli [3], 15.6 µg/mL; in the assay with Pseudomonas aeruginosa, greater than 125 µg/mL; in the assay with Staphylococcus aureus, 0.2 µg/mL; against Proteus mirabilis, greater than 125 µg/mL. The MIC in the assay with Klebsiella pneumoniae was greater than 125 µg/mL. Besides, in the assay with Streptococcus mutans [4], the Concentration was greater than 1%.

Take `Br.Br.CCCCCCCCCCCCN=c1ccn(CCCCCCCCCCCCn2ccc(=NCCCCCCCCCCCC)cc2)cc1`: the MIC is greater than 62.5 µg/mL in the assay with Escherichia coli [1]; greater than 62.5 µg/mL against Escherichia coli [2]; greater than 62.5 µg/mL against Escherichia coli [3]; greater than 62.5 µg/mL in the assay on Pseudomonas aeruginosa; 31.3 µg/mL in the assay with Staphylococcus aureus; greater than 62.5 µg/mL against Proteus mirabilis. For the same compound, the MIC against Klebsiella pneumoniae is greater than 62.5 µg/mL. This compound yielded a Concentration with Streptococcus mutans [4] of 0.1%.
